Here are results for 167 variants from the RNAGym collection of RNA variant scans (doi:10.1126/science.aae0568).

Variants at the floor of the assay were thinned out.

The labels stand for the following.
B1: tRNA (parent)
chain: GUUCCGUUGGCGUAAUGGUAACGCGUCUCCCUCCUAAGGAGAAGACUGCGGGUUCGAGUCCCGUACGGAACG

In this data set the parent is B1. The data set can be described thus: yeast fitness relative to wild type (ratio to wild type); higher = fitter; tRNA-Arg(CCU), competitive growth, 37 C, YPD. A digest of the protocol: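 For this measurement, the tRNA-Arg(CCU) gene was varied by chemical synthesis at a 3% per-site mutation rate across 69 sites, and each variant was placed at the native genomic locus in Saccharomyces cerevisiae. The pooled strains went through a 24-hour competition in YPD at 37°C in six parallel replicates, with amplicons from start and end populations read by 100-nucleotide paired-end sequencing. Darwinian fitness relative to wild type followed from the change in each genotype's frequency. Genotypes needed ≥ 100 starting reads, and estimates < 0.5 were set to 0.5.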
As to A14C A45U G48A C66G, the yeast fitness was not above 0.5. The value for A14C A15C A21U A57G was not above 0.5; that for U13G C24U A36G U47C G50A was 0.518; that for A14C C46U G67C was 0.589. Next, U13G C30U U32C: 0.686.

A14C C27G C46G C55G: the yeast fitness was not above 0.5. Next, A14C A15G A42G: 0.738; A14C A42G A57U: not above 0.5; U13G A43G U53A: 0.57. Next, U13C G18C G50C A57U C62U: 0.578; A14C A43U C61U: not above 0.5; U13C G38C: 0.644. For the variant A14C C22A C46A U64C, the yeast fitness was not above 0.5.

As for U13C C31U U47G, the yeast fitness came to 0.562. Next, A14C A21C C24U A36U A43U G58C: not above 0.5.

Take U13C A57U U59A A69G: the yeast fitness stood at 0.561. The value for U13C G52A C55G A69U was not above 0.5; that for U13C U16C A57G G68A A69G was not above 0.5; that for A14C A45C C49G U54C C66U was not above 0.5. The value for A14C C22G U26G C55A A65G was not above 0.5.

On to U13G U16A C24U G44A C49G, for which the yeast fitness was not above 0.5. Regarding U13C C27U G52A U53A C66U, the yeast fitness was not above 0.5. Next, U13G C24A C46G G52A: not above 0.5; U13C C29A: 0.618; U13G A21U C22G U35A A65G: not above 0.5.

Consider U13G A37C, for which the yeast fitness amounted to 0.65. The value for A14C C34G A43U G48A was not above 0.5. The value for A14C A20U C66U was not above 0.5; that for U13G G25A U59C was 0.681. As for A14C A15U C62G, the yeast fitness was not above 0.5. As to U13C G41C A70C, the yeast fitness came to 0.566. The value for A14C C33A G41U C49U C66U was not above 0.5; that for U13G C24U G56A was 0.612. Next, A14C A40C U64C: 0.622; A14C C61U C66G: 0.522. Consider U13C C31U A69U, for which the yeast fitness came to 0.835.

For A14C C29U C33G, the yeast fitness was 0.527. Turning to U13C U19A A42C G50C, the yeast fitness turned out to be 0.619.

With U13C C33U, the yeast fitness amounted to 0.744.

U13C G18C: the yeast fitness worked out at 0.618. Next, U13C U47G: 0.625.

For the variant A14C C24A G52A U53A A57C, the yeast fitness is 0.5.

Turning to A14C C33G G44A C49A C55A, the yeast fitness is not above 0.5. Next, U13G U54C G56A: 0.563. As for A14C C34U G39C C55U G56C, the yeast fitness is not above 0.5. Next, A14C C30A A69U: not above 0.5; A14C A20G A36G C55U G68C: not above 0.5. Next, U13G C27U C31U C34G A40G G63C: not above 0.5; A14C C49U: 0.715; U13G A57C: 0.599. The value for U13C G67C was 0.771.

Take U13C G67A: the yeast fitness turned out to be 0.848. Next, U13C G67U: 0.719. The value for A14C A42U C55G U59A was 0.612; that for A14C C31G C62A A65U C66U was 0.506. Regarding A14C A20C, the yeast fitness turned out to be 0.533.

In the case of A14C C22A A37U, the yeast fitness was 0.646. Regarding A14C A36U C60U A69U, the yeast fitness was not above 0.5.

U13G C22U G25A C31A: the yeast fitness stood at 0.601. Next, U13C G38A C49U: not above 0.5. Next, A14C A57U C61U: not above 0.5; U13C C24G: 0.672. Next, U13G A36G G68C: not above 0.5; U13G C60U: 0.747. In the case of A14C C22G G63A, the yeast fitness came out at 0.642. The value for U13G U16C A42U G44A C49A was not above 0.5. Next, U13G U28G C61U: 0.523.

On to A14C A40C G68A, for which the yeast fitness was not above 0.5. Turning to A14C A21C C46A, the yeast fitness was 0.604. Next, U13C C27G A36G U54G: not above 0.5. The value for U13G U28A C30A was not above 0.5; that for A14C A37C U54C was not above 0.5. For the variant A14C A57G A69U, the yeast fitness was not above 0.5. Next, U13C G23C C29G A43U G50A A65C: not above 0.5; U13C G23C C62A: not above 0.5; U13G A21U C22G U26C U35A A65G A70C: not above 0.5. Consider U13C G23C U47C, for which the yeast fitness is not above 0.5. The value for U13G U54A G68C was not above 0.5; that for U13G A65C A70G was 0.619. Turning to A14C C27U C31U C33A G67C, the yeast fitness came to 0.541. The value for U13C G25C C31G was 0.877.

In the case of U13C U53A, the yeast fitness was determined as 0.674.

Consider U13C U53C, for which the yeast fitness came to 0.727. Consider U13C G44A C49U, for which the yeast fitness worked out at 0.799.

On to A14C A45U A70G, for which the yeast fitness came out at 0.561.

Take A14C C34A: the yeast fitness stood at 0.565.

On to U13G C31U U35A, for which the yeast fitness was 0.51. In the case of U13G U32A C46U, the yeast fitness amounted to 0.577.

Turning to A14C C31U A36U C55G, the yeast fitness was not above 0.5. Next, A14C C27U C46U A70G: not above 0.5. Next, A14C C24U A57G C60U G68C: not above 0.5; U13G C24U G44A G58C: 0.508. The value for U13G A40U C62A was 0.52; that for U13C C29G A36G G41A G48C A57U was not above 0.5; that for A14C A15U G17A C27U U32C U35G was not above 0.5.

For the variant U13G A42C U54A G67C A69U, the yeast fitness was not above 0.5. Next, A14C C34G C49A C61U: not above 0.5; A14C A15G: 0.675. Next, U13G U32C C33U C62U A65G: not above 0.5; U13G C24G A36C A40U G48A: 0.525.

Regarding A14C C24A C27G C46G A65G, the yeast fitness was not above 0.5. In the case of U13C G23A G63A A70U, the yeast fitness turned out to be 0.527. Next, U13G G68A: 0.798. The value for U13G C22U C31A was 0.552. The value for U13G G39C was 0.735; that for A14C C30A C66U A70G was 0.622. Take A14C A21C C27U: the yeast fitness was not above 0.5. Next, U13C G23C A36C G39A A43G: not above 0.5; A14C C60G C66U G68A: not above 0.5; A14C C34G A57U: 0.518. The value for U13G U35C A70U was 0.508; that for A14C C30U G58A was not above 0.5; that for A14C C27A C31A was 0.588. U13G A65G C66A: the yeast fitness is not above 0.5.

For the variant U13G A40G U47C A69U, the yeast fitness was 0.653.

As for A14C A43G A69C, the yeast fitness was not above 0.5. Next, U13C C31U G50C: not above 0.5.

For U13C C22U G38C G51A A57C, the yeast fitness was not above 0.5. Next, U13G A42G: 0.733. Next, A14C C27G C46G A65G C66U: not above 0.5.

Take U13C C34G A40U A45C A57C C61U: the yeast fitness is not above 0.5. The value for U13G U28A C49A C55U C60U C61U was not above 0.5; that for U13G U26G C33G U47A was 0.602. The value for U13C C31A C55A was 0.565. The value for U13C C22G C24U A37C G51C C55U A69C A70U was not above 0.5; that for A14C A37G A45C was not above 0.5. Regarding A14C A36G C62A, the yeast fitness was not above 0.5.

For A14C A36G C62U, the yeast fitness was not above 0.5.

On to A14C C29U A36G A45U, for which the yeast fitness was 0.543. In the case of U13C G51A A65C, the yeast fitness is not above 0.5. The value for U13G A20U A42G U59A A65G was not above 0.5. The value for A14C C49U U64A was 0.556; that for U13G U26G G52A was not above 0.5. The value for U13C G25A C33G G41C C61G A65U was not above 0.5; that for U13G C29U G48A G56A was 0.55.

With U13G G39C C49G A65G, the yeast fitness was not above 0.5.

In the case of A14C A20G G23A C29U U35C C55G, the yeast fitness was not above 0.5. The value for U13C C61U was 0.928; that for U13G U32G A45G C49U A70U was not above 0.5.

In the case of U13C C31G, the yeast fitness was determined as 0.933. On to A14C C22U, for which the yeast fitness turned out to be 0.61. As for A14C C22G, the yeast fitness worked out at 0.701.

A14C C24A U32G G41C: the yeast fitness came out at 0.501. As to U13G C46U A65G, the yeast fitness turned out to be 0.773. As for U13C C31U A57G U64A C66A A69C, the yeast fitness is not above 0.5.

On to U13C C22A U32A A36G A43U, for which the yeast fitness was not above 0.5.

On to A14C C24U A36G, for which the yeast fitness is 0.591.

Turning to U13G C31A, the yeast fitness amounted to 0.833. The value for U13G U26A was 0.987; that for A14C C22G G25C G44A was not above 0.5; that for A14C C29U C31U A36G A45U A70G was not above 0.5. Next, U13C U28G U54A C62A: 0.624; U13C G41C: 0.761. The value for U13G A20U A69U was 0.708; that for A14C A42U C55G was not above 0.5. As for U13G C34U A37U, the yeast fitness was not above 0.5. Turning to A14C C22U C66U, the yeast fitness was not above 0.5. For the variant A14C C24G G39A A43G, the yeast fitness is not above 0.5. Take U13C C29G C62U A69C: the yeast fitness worked out at 0.537. Next, U13G U28G A57U A65C A69C: not above 0.5. The value for A14C C24U C31U A40U G44A was not above 0.5; that for U13C U19C U26C C31A C61G was not above 0.5; that for A14C C24U C31U U53C C61G was not above 0.5. Next, U13G G48A: 0.986; U13C G18A A43U: 0.627; U13C U28A C62U C66A: not above 0.5. Turning to U13G A37C U47A A70G, the yeast fitness is not above 0.5.
